From ChEMBL document CHEMBL1139875, “Discovery of 4-aminobutyric acid derivatives possessing anticonvulsant and antinociceptive activities: a hybrid pharmacophore approach” (2007)
The source made the active and inactive calls. The calls are words filed in the database; no cut-off is given here.

Columns and labels:
[1] = tested on: Mus musculus; test: Anticonvulsant activity in Swiss Albino mouse at 300 mg/kg, ip after 4 hrs by scPIC test; type: functional, organism-based; parameters: dose 300 mg/kg
How it was run: (§1)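 Mice (Swiss, 20-25 g) given i.p. doses of 30, 100 and 300 mg/kg under ADD program protocols, three per group, examined at 0.5 and 4 h in MES, scPTZ, scSTY or scPIC seizure tests. Value is the minimum dose protecting half or more of the mice.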

[2] = tested on: Rattus norvegicus; test: Anti-dynamic allodynia effect in Sprague-Dawley rat SNL model assessed as latency to paw withdrawal 100 mg/kg, ip after 2 hrs; type: functional; settings: route intraperitoneal
How it was run: (§2)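 Left L5 spinal nerve ligation rats, tested preoperatively and 9 days postoperatively, then given 100 mg/kg i.p. (vehicle 30% v/v PEG 400 in water). After 10 min acclimatization, plantar surface of affected paw stroked mildly with a cotton-bud; paw lift response recorded. n = 4; retested 0.5-2.5 h post-dose.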

[3] = tested on: Rattus norvegicus; test: Antihyperalgesic effects in Sprague-Dawley rat SNL model assessed as duration of paw withdrawal at 100 mg/kg, ip after 1 hr, ip; type: functional; settings: route intraperitoneal
How it was run: (§3)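 L5 SNL rats (n = 4), dosed 100 mg/kg i.p. (vehicle 30% v/v PEG 400 in water). Pin-prick to midplantar ipsilateral left hindpaw; withdrawal duration, mean of three responses; ≥2 s defined abnormal. Mean ± SEM; one-way ANOVA with Bonferroni versus predrug.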

[4] = tested on: Rattus norvegicus; test: Anti-cold allodynia effect in Sprague-Dawley rat SNL model assessed as duration of paw withdrawal 100 mg/kg, ip after 2.5 hrs; type: functional; settings: route intraperitoneal
How it was run: (§4)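 Left L5 spinal nerve ligation under pentobarbital (65 mg/kg i.p.). Allodynic rats dosed i.p. 100 mg/kg, vehicle 30% v/v PEG 400 in water. Acetone (100-200 µL) misted onto midplantar affected paw after 10 min acclimatization; paw withdrawal duration, mean of three samples at least 3 min apart; n = 4 rats.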

[5] = tested on: Mus musculus; test: Anticonvulsant activity in Swiss Albino mouse at 300 mg/kg, ip after 4 hrs by scSTY test; type: functional, organism-based; parameters: dose 300 mg/kg; how it was run: as §1
[6] = tested on: Rattus norvegicus; test: Anti-dynamic allodynia effect in Sprague-Dawley rat SNL model assessed as latency to paw withdrawal 100 mg/kg, ip after 1 hr; type: functional; settings: route intraperitoneal; how it was run: as §2
[7] = tested on: Mus musculus; test: Neurotoxicity in Swiss Albino mouse at 300 mg/kg, ip after 4 hrs by rotarod test; type: functional, organism-based; parameters: dose 300 mg/kg
How it was run: (§5)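 Swiss mice (20-25 g) are trained on an accelerating rotorod (10 rpm, 3.2 cm rod), then injected i.p. at 30, 100 or 300 mg/kg, with three per group. Neurotoxicity means failure to keep equilibrium for at least 1 min in each of three trials, checked at 0.5 and 4 h. The value reported is the minimum dose affecting half or more of the mice.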

[8] = tested on: Mus musculus; test: Anticonvulsant activity in Swiss Albino mouse at 300 mg/kg, ip after 0.5 hr by MES test; type: functional, organism-based; parameters: dose 300 mg/kg; how it was run: as §1
[9] = tested on: Rattus norvegicus; test: Anti-cold allodynia effect in Sprague-Dawley rat SNL model assessed as duration of paw withdrawal 100 mg/kg, ip after 1 hrs; type: functional; settings: route intraperitoneal; how it was run: as §4
[10] = tested on: Rattus norvegicus; test: Anti-cold allodynia effect in Sprague-Dawley rat SNL model assessed as duration of paw withdrawal 100 mg/kg, ip after 2 hrs; type: functional; settings: route intraperitoneal; how it was run: as §4
[11] = tested on: Rattus norvegicus; test: Antihyperalgesic effects in Sprague-Dawley rat CCI model assessed as duration of paw withdrawal at 100 mg/kg, ip after 2.5 hrs; type: functional; settings: route intraperitoneal
[12] = tested on: Mus musculus; test: Anticonvulsant activity in Swiss Albino mouse at 300 mg/kg, ip after 4 hrs by MES test; type: functional, organism-based; parameters: dose 300 mg/kg; how it was run: as §1
[13] = tested on: Mus musculus; test: Neurotoxicity in Swiss Albino mouse at 300 mg/kg, ip after 0.5 hr by rotarod test; type: functional, organism-based; parameters: dose 300 mg/kg; how it was run: as §5
[14] = tested on: Mus musculus; test: Anticonvulsant activity in Swiss Albino mouse at 300 mg/kg, ip after 0.5 hr by scPIC test; type: functional, organism-based; parameters: dose 300 mg/kg; how it was run: as §1
[15] = tested on: Rattus norvegicus; test: Antihyperalgesic effects in Sprague-Dawley rat CCI model assessed as duration of paw withdrawal at 100 mg/kg, ip after 1.5 hrs; type: functional; settings: route intraperitoneal
[16] = tested on: Rattus norvegicus; test: Anti-dynamic allodynia effect in Sprague-Dawley rat SNL model assessed as latency to paw withdrawal 100 mg/kg, ip after 2.5 hrs; type: functional; settings: route intraperitoneal; how it was run: as §2
[17] = tested on: Rattus norvegicus; test: Antihyperalgesic effects in Sprague-Dawley rat SNL model assessed as duration of paw withdrawal at 100 mg/kg, ip after 1.5 hrs, ip; type: functional; settings: route intraperitoneal; how it was run: as §3
[18] = tested on: Rattus norvegicus; test: Antihyperalgesic effects in Sprague-Dawley rat CCI model assessed as duration of paw withdrawal at 100 mg/kg, ip after 2 hrs; type: functional; settings: route intraperitoneal
[19] = tested on: Rattus norvegicus; test: Antihyperalgesic effects in Sprague-Dawley rat CCI model assessed as duration of paw withdrawal at 100 mg/kg, ip after 0.5 hr; type: functional; settings: route intraperitoneal
[20] = tested on: Rattus norvegicus; test: Anti-dynamic allodynia effect in Sprague-Dawley rat SNL model assessed as latency to paw withdrawal 100 mg/kg, ip after 0.5 hr; type: functional; settings: route intraperitoneal; how it was run: as §2
[21] = tested on: Rattus norvegicus; test: Anti-cold allodynia effect in Sprague-Dawley rat SNL model assessed as duration of paw withdrawal 100 mg/kg, ip after 1.5 hrs; type: functional; settings: route intraperitoneal; how it was run: as §4
[22] = tested on: Mus musculus; test: Anticonvulsant activity in Swiss Albino mouse at 300 mg/kg, ip after 0.5 hr by scPTZ test; type: functional, organism-based; parameters: dose 300 mg/kg; how it was run: as §1
[23] = tested on: Rattus norvegicus; test: Anti-cold allodynia effect in Sprague-Dawley rat SNL model assessed as duration of paw withdrawal 100 mg/kg, ip after 0.5 hr; type: functional; settings: route intraperitoneal; how it was run: as §4
[24] = tested on: Rattus norvegicus; test: Anti-dynamic allodynia effect in Sprague-Dawley rat SNL model assessed as latency to paw withdrawal 100 mg/kg, ip after 1.5 hrs; type: functional; settings: route intraperitoneal; how it was run: as §2
[25] = tested on: Mus musculus; test: Analgesic activity in Swiss Albino mouse assessed as number of acetic acid-induced writhing per 30 min after 100 mg/kg, ip; type: functional; settings: route intraperitoneal
How it was run: (§6)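 Mice in groups of six dosed i.p. at 100 mg/kg, controls receiving 30% v/v PEG 400 in water. Writhing induced by i.p. 0.1 mL of 3% v/v acetic acid 1 h after drug. Writhes (abdominal stretch with at least one hind limb extended) counted over 30 min; % inhibition calculated. Mean ± SEM, Student's t test.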

[26] = tested on: Rattus norvegicus; test: Antihyperalgesic effects in Sprague-Dawley rat SNL model assessed as duration of paw withdrawal at 100 mg/kg, ip after 0.5 hr, ip; type: functional; settings: route intraperitoneal; how it was run: as §3
[27] = tested on: Mus musculus; test: Anticonvulsant activity in Swiss Albino mouse at 300 mg/kg, ip after 0.5 hr by scSTY test; type: functional, organism-based; parameters: dose 300 mg/kg; how it was run: as §1
[28] = tested on: Rattus norvegicus; test: Antihyperalgesic effects in Sprague-Dawley rat SNL model assessed as duration of paw withdrawal at 100 mg/kg, ip after 2 hrs, ip; type: functional; settings: route intraperitoneal; how it was run: as §3
[29] = tested on: Rattus norvegicus; test: Antihyperalgesic effects in Sprague-Dawley rat CCI model assessed as duration of paw withdrawal at 100 mg/kg, ip after 1 hr; type: functional; settings: route intraperitoneal
[30] = tested on: Mus musculus; test: Analgesic activity in Swiss Albino mouse assessed as inhibition of acetic acid-induced writhing responses at 100 mg/kg, ip; type: functional; settings: route intraperitoneal; how it was run: as §6
[31] = tested on: Rattus norvegicus; test: Antihyperalgesic effects in Sprague-Dawley rat SNL model assessed as duration of paw withdrawal at 100 mg/kg, ip after 2.5 hrs, ip; type: functional; settings: route intraperitoneal; how it was run: as §3
[32] = tested on: Rattus norvegicus; test: Effect on spontaneous pain in Sprague-Dawley rat SNL model assessed as duration of paw withdrawal at 100 mg/kg, ip after 2 hrs; type: functional; settings: route intraperitoneal
How it was run: (§7)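 Rats underwent left L5 spinal nerve ligation (Kim and Chung) under i.p. pentobarbital (65 mg/kg). Spontaneous pain is recorded for 5 min after 10 min acclimatization, as cumulative duration the ipsilateral paw is lifted, excluding locomotor lifts. Dosing is 100 mg/kg i.p. in 30% v/v PEG 400/water, with testing at 0.5–2.5 h. Four rats, mean ± SEM versus predrug, one-way ANOVA with Bonferroni.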

[33] = tested on: Rattus norvegicus; test: Effect on spontaneous pain in Sprague-Dawley rat SNL model assessed as duration of paw withdrawal at 100 mg/kg, ip after 2.5 hrs; type: functional; settings: route intraperitoneal; how it was run: as §7
[34] = tested on: Rattus norvegicus; test: Effect on spontaneous pain in Sprague-Dawley rat SNL model assessed as duration of paw withdrawal at 100 mg/kg, ip after 0.5 hr; type: functional; settings: route intraperitoneal; how it was run: as §7
[35] = tested on: Rattus norvegicus; test: Effect on spontaneous pain in Sprague-Dawley rat CCI model assessed as duration of paw withdrawal at 100 mg/kg, ip after 2 hrs; type: functional; settings: route intraperitoneal
How it was run: (§8)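 Unilateral CCI of sciatic nerve (Bennett and Xie) in Sprague-Dawley rats under i.p. pentobarbital sodium (65 mg/kg). Spontaneous pain is scored over 5 min after 10 min acclimatization, as cumulative time the ipsilateral paw is held off the floor. Paw lifts from locomotion or repositioning are excluded. Drug is given at 100 mg/kg i.p. with 30% v/v PEG 400 vehicle. Mean ± SEM, n = 4, compared with predrug by ANOVA/Bonferroni.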

[36] = tested on: Rattus norvegicus; test: Effect on spontaneous pain in Sprague-Dawley rat CCI model assessed as duration of paw withdrawal at 100 mg/kg, ip after 0.5 hr; type: functional; settings: route intraperitoneal
How it was run: (§9)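 CCI rats (n = 4) dosed 100 mg/kg i.p. (vehicle 30% v/v PEG 400 in water). After 10 min acclimatization in a cage 5 cm above ground, cumulative time the ipsilateral paw was held off the floor over 5 min recorded, excluding locomotion lifts. Mean ± SEM; ANOVA/Bonferroni versus predrug.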

[37] = tested on: Rattus norvegicus; test: Effect on spontaneous pain in Sprague-Dawley rat SNL model assessed as duration of paw withdrawal at 100 mg/kg, ip after 1 hr; type: functional; settings: route intraperitoneal; how it was run: as §7
[38] = tested on: Rattus norvegicus; test: Effect on spontaneous pain in Sprague-Dawley rat SNL model assessed as duration of paw withdrawal at 100 mg/kg, ip after 1.5 hrs; type: functional; settings: route intraperitoneal; how it was run: as §7
[39] = tested on: Rattus norvegicus; test: Effect on spontaneous pain in Sprague-Dawley rat CCI model assessed as duration of paw withdrawal at 100 mg/kg, ip after 2.5 hrs; type: functional; settings: route intraperitoneal; how it was run: as §8
[40] = tested on: Rattus norvegicus; test: Effect on spontaneous pain in Sprague-Dawley rat CCI model assessed as duration of paw withdrawal at 100 mg/kg, ip after 1 hr; type: functional; settings: route intraperitoneal; how it was run: as §9
[41] = tested on: Rattus norvegicus; test: Effect on spontaneous pain in Sprague-Dawley rat CCI model assessed as duration of paw withdrawal at 100 mg/kg, ip after 1.5 hrs; type: functional; settings: route intraperitoneal; how it was run: as §8

O=C(O)CCCNC(=O)NN=C1CCCC1
Activity [1]: inactive
Activity [2]: 10.3 s
Activity [3]: 9.9 s
Activity [4]: 1.9 s
Activity [5]: inactive
Activity [6]: 6.6 s
Activity [7]: Active
Activity [8]: inactive
Activity [9]: 11.2 s
Activity [10]: 11 s
Activity [11]: 25.3 s
Activity [12]: Active
Activity [13]: Active
Activity [14]: inactive
Activity [15]: 17.7 s
Activity [16]: 10.92 s
Activity [17]: 5.1 s
Activity [18]: 22.8 s
Activity [19]: 32.1 s
Activity [20]: 5.7 s
Activity [21]: 10.9 s
Activity [22]: inactive
Activity [23]: 12 s
Activity [24]: 7.8 s
Activity [25]: 18
Activity [26]: 5.3 s
Activity [27]: inactive
Activity [28]: 9.6 s
Activity [29]: 30.7 s
inhibition in vivo at 100 mg/kg [30]: 90%
Activity [31]: 8.6 s

C/C(=N\NC(=O)NCCCC(=O)O)c1ccc(C)cc1
Activity [32]: 2.9 s
Activity [1]: inactive
Activity [2]: 12.4 s
Activity [4]: 14.3 s
Activity [33]: 3.1 s
Activity [5]: inactive
Activity [34]: 22.2 s
Activity [6]: 9.1 s
Activity [7]: inactive
Activity [8]: inactive
Activity [9]: 23.9 s
Activity [10]: 10.7 s
Activity [11]: 4.2 s
Activity [12]: inactive
Activity [13]: Active
Activity [35]: 10.9 s
Activity [14]: Active
Activity [15]: 9.6 s
Activity [16]: 12.02 s
Activity [36]: 23.9 s
Activity [37]: 11.1 s
Activity [18]: 5.3 s
Activity [19]: 27.3 s
Activity [20]: 12.5 s
Activity [21]: 12.9 s
Activity [22]: Active
Activity [38]: 6.4 s
Activity [23]: 27.2 s
Activity [24]: 10.9 s
Activity [39]: 10.7 s
Activity [25]: 32.5
Activity [27]: inactive
Activity [40]: 21.8 s
Activity [29]: 13.2 s
inhibition in vivo at 100 mg/kg [30]: 82%
Activity [41]: 18.3 s
